In ChEMBL document CHEMBL1649441, “Potency and bactericidal activity of iclaprim against recent clinical gram-positive isolates” (2009):
In brackets after ≈: the same amount, converted by molar mass.

Legend:
Assay type in all cases: functional
[1] = system: Streptococcus sp. 'group A'; test: Antibacterial activity against Beta-hemolytic Streptococcus group A assessed as inhibition of bacterial growth at 0.03 ug/ml by CLSI broth microdilution method
Summary of the method: (§1)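 Clinical isolates from skin/soft tissue, bloodstream and respiratory specimens were tested by broth microdilution per CLSI M7-A7 and M100-S18, with quality controls. Values are the number of isolates inhibited at each concentration, or MIC / percent susceptible. Highest concentration tested was 8 µg/ml for iclaprim and trimethoprim-sulfamethoxazole, and 64 µg/ml for trimethoprim.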

[2] = system: Streptococcus sp. 'group B'; test: Antibacterial activity against Beta-hemolytic Streptococcus group B by CLSI broth microdilution method; summary of the method: as §1
[3] = system: Enterococcus faecalis; test: Antibacterial activity against Enterococcus faecalis assessed as inhibition of bacterial growth at 0.06 ug/ml by CLSI broth microdilution method; summary of the method: as §1
[4] = system: Staphylococcus aureus; test: Antibacterial activity against Methicillin-sensitive Staphylococcus aureus assessed as inhibition of bacterial growth at 0.03 ug/ml by CLSI broth microdilution method; parameters: Activity: scale not given: the % may be the effect or the level left
Summary of the method: (§2)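 Recent clinical isolates from skin/soft tissue, bloodstream and respiratory specimens. Tested by broth microdilution per CLSI M7-A7 and M100-S18, with the appropriate quality controls. The thymidine content of the test medium was assessed to rule out artifactual inhibition.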

[5] = system: Streptococcus sp. 'group B'; test: Antibacterial activity against Beta-hemolytic Streptococcus group B assessed as inhibition of bacterial growth at 4 ug/ml by CLSI broth microdilution method; summary of the method: as §1
[6] = system: Streptococcus sp. 'group A'; test: (§3) Antibacterial activity against Beta-hemolytic Streptococcus group A assessed as inhibition of bacterial growth at […] by CLSI broth microdilution method
[7] = system: Staphylococcus aureus; test: Antibacterial activity against Methicillin-resistant Staphylococcus aureus assessed as inhibition of bacterial growth at 8 ug/ml by CLSI broth microdilution method; summary of the method: as §2
[8] = system: Enterococcus faecium; test: Antibacterial activity against Enterococcus faecium assessed as inhibition of bacterial growth at 2 ug/ml by CLSI broth microdilution method
[9] = system: Enterococcus faecium; test: Antibacterial activity against Enterococcus faecium assessed as inhibition of bacterial growth at 8 ug/ml by CLSI broth microdilution method
[10] = system: Enterococcus faecalis; test: Antibacterial activity against Enterococcus faecalis assessed as inhibition of bacterial growth at 0.03 ug/ml by CLSI broth microdilution method; summary of the method: as §1
[11] = system: Enterococcus faecium; test: Antibacterial activity against Enterococcus faecium assessed as inhibition of bacterial growth at 4 ug/ml by CLSI broth microdilution method
[12] = system: Staphylococcus aureus; test: (§4) Antibacterial activity against Methicillin-resistant Staphylococcus aureus assessed as inhibition of bacterial growth at […] by CLSI broth microdilution method
[13] = system: Staphylococcus aureus; test: Antibacterial activity against Methicillin-sensitive Staphylococcus aureus assessed as inhibition of bacterial growth at 4 ug/ml by CLSI broth microdilution method
[14] = system: Staphylococcus aureus; test: Antibacterial activity against Methicillin-sensitive Staphylococcus aureus assessed as inhibition of bacterial growth at 0.06 ug/ml by CLSI broth microdilution method; parameters: Activity: scale not given: the % may be the effect or the level left
[15] = system: Enterococcus faecalis; test: (§5) Antibacterial activity against Enterococcus faecalis assessed as inhibition of bacterial growth at […] by CLSI broth microdilution method
[16] = system: Staphylococcus aureus; test: Antibacterial activity against Methicillin-resistant Staphylococcus aureus assessed as inhibition of bacterial growth at 2 ug/ml by CLSI broth microdilution method; summary of the method: as §2
[17] = system: Streptococcus sp. 'group A'; test: Antibacterial activity against Beta-hemolytic Streptococcus group A assessed as inhibition of bacterial growth at 4 ug/ml by CLSI broth microdilution method; summary of the method: as §1
[18] = system: Staphylococcus aureus; test: Antibacterial activity against Methicillin-sensitive Staphylococcus aureus assessed as inhibition of bacterial growth at 8 ug/ml by CLSI broth microdilution method; summary of the method: as §2
[19] = system: Streptococcus sp. 'group A'; test: Antibacterial activity against Beta-hemolytic Streptococcus group A assessed as inhibition of bacterial growth at 1 ug/ml by CLSI broth microdilution method; summary of the method: as §1
[20] = system: Streptococcus sp. 'group B'; test: Antibacterial activity against Beta-hemolytic Streptococcus group B assessed as inhibition of bacterial growth at 0.03 ug/ml by CLSI broth microdilution method; summary of the method: as §1
[21] = system: Streptococcus sp. 'group B'; test: Antibacterial activity against Beta-hemolytic Streptococcus group B assessed as inhibition of bacterial growth at […] by CLSI broth microdilution method
[22] = system: Enterococcus faecalis; test: as §5; remark: listed apart in the source
[23] = system: Streptococcus sp. 'group B'; test: Antibacterial activity against Beta-hemolytic Streptococcus group B assessed as inhibition of bacterial growth at 1 ug/ml by CLSI broth microdilution method; summary of the method: as §1
[24] = system: Enterococcus faecalis; test: Antibacterial activity against Enterococcus faecalis assessed as inhibition of bacterial growth at 0.5 ug/ml by CLSI broth microdilution method; summary of the method: as §1
[25] = system: Enterococcus faecium; test: Antibacterial activity against Enterococcus faecium assessed as inhibition of bacterial growth at 0.5 ug/ml by CLSI broth microdilution method
[26] = system: Streptococcus sp. 'group B'; test: Antibacterial activity against Beta-hemolytic Streptococcus group B assessed as inhibition of bacterial growth at 0.5 ug/ml by CLSI broth microdilution method; summary of the method: as §1
[27] = system: Streptococcus sp. 'group B'; test: Antibacterial activity against Beta-hemolytic Streptococcus group B assessed as inhibition of bacterial growth at 0.06 ug/ml by CLSI broth microdilution method; summary of the method: as §1
[28] = system: Streptococcus sp. 'group A'; test: Antibacterial activity against Beta-hemolytic Streptococcus group A assessed as inhibition of bacterial growth at 8 ug/ml by CLSI broth microdilution method; summary of the method: as §1
[29] = system: Enterococcus faecalis; test: Antibacterial activity against Enterococcus faecalis assessed as inhibition of bacterial growth at 4 ug/ml by CLSI broth microdilution method; summary of the method: as §1
[30] = system: Enterococcus faecium; test: Antibacterial activity against Enterococcus faecium by CLSI broth microdilution method
[31] = system: Staphylococcus aureus; test: Antibacterial activity against Methicillin-sensitive Staphylococcus aureus assessed as inhibition of bacterial growth at 0.5 ug/ml by CLSI broth microdilution method
[32] = system: Staphylococcus aureus; test: as §4; remark: listed apart in the source
[33] = system: Staphylococcus aureus; test: Antibacterial activity against Methicillin-sensitive Staphylococcus aureus assessed as inhibition of bacterial growth at 2 ug/ml by CLSI broth microdilution method
[34] = system: Enterococcus faecalis; test: Antibacterial activity against Enterococcus faecalis assessed as inhibition of bacterial growth at 1 ug/ml by CLSI broth microdilution method; summary of the method: as §1
[35] = system: Staphylococcus aureus; test: Antibacterial activity against Methicillin-resistant Staphylococcus aureus assessed as inhibition of bacterial growth at 1 ug/ml by CLSI broth microdilution method; summary of the method: as §2
[36] = system: Staphylococcus aureus; test: Antibacterial activity against Methicillin-resistant Staphylococcus aureus assessed as inhibition of bacterial growth at 4 ug/ml by CLSI broth microdilution method; summary of the method: as §2
[37] = system: Streptococcus sp. 'group A'; test: Antibacterial activity against Beta-hemolytic Streptococcus group A by CLSI broth microdilution method; summary of the method: as §1
[38] = system: Enterococcus faecium; test: Antibacterial activity against Enterococcus faecium assessed as inhibition of bacterial growth at 1 ug/ml by CLSI broth microdilution method
[39] = system: Enterococcus faecium; test: Antibacterial activity against Enterococcus faecium assessed as inhibition of bacterial growth at […] by CLSI broth microdilution method; note: tested at 0.25 µg/mL
[40] = system: Streptococcus sp. 'group A'; test: as §3; remark: listed apart in the source
[41] = system: Enterococcus faecium; test: Antibacterial activity against Enterococcus faecium assessed as inhibition of bacterial growth at 0.03 ug/ml by CLSI broth microdilution method; summary of the method: as §1
[42] = system: Streptococcus sp. 'group B'; test: Antibacterial activity against Beta-hemolytic Streptococcus group B assessed as inhibition of bacterial growth at 8 ug/ml by CLSI broth microdilution method; summary of the method: as §1
[43] = system: Enterococcus faecalis; test: Antibacterial activity against Enterococcus faecalis assessed as inhibition of bacterial growth at >8 ug/ml by CLSI broth microdilution method; summary of the method: as §1

COc1cc(Cc2cnc(N)nc2N)c2c(c1OC)OC(C1CC1)C=C2 (configuration not stated)
inhibition at 0.03 µg/mL [1]: 94.9% | MIC50 [2]: 0.12 µg/mL (≈ 0.339 µM) | MIC90 [2]: 0.25 µg/mL (≈ 0.705 µM) | inhibition at 0.06 µg/mL [3]: 67.1% | inhibition at 0.03 µg/mL ([4]; Staphylococcus aureus): 6.1% | inhibition at 4 µg/mL [5]: 100% | inhibition at […] [6]: 100% | inhibition at 8 µg/mL [7]: 100% | inhibition at 2 µg/mL [8]: 58.1% | inhibition at 8 µg/mL [9]: 75.6% | inhibition at 0.03 µg/mL [10]: 63.9% | inhibition at 4 µg/mL [11]: 74.9% | inhibition at […] [12]: 91.1% | inhibition at 4 µg/mL [13]: 99.9% | inhibition at 0.06 µg/mL ([14]; Staphylococcus aureus): 58.8% | inhibition at […] [15]: 69% | inhibition at 2 µg/mL [16]: 94.6% | inhibition at 4 µg/mL [17]: 100% | inhibition at 8 µg/mL [18]: 100% | inhibition at 1 µg/mL [19]: 100% | inhibition at 0.03 µg/mL [20]: 0.5% | inhibition at […] [21]: 55.4% | inhibition at […] [22]: 70.6% | inhibition at 1 µg/mL [23]: 100% | inhibition at 0.5 µg/mL [24]: 70.6% | inhibition at 0.5 µg/mL [25]: 39.3% | inhibition at 0.5 µg/mL [26]: 100% | inhibition at 0.06 µg/mL [27]: 5.4% | inhibition at 8 µg/mL [28]: 100% | inhibition at 4 µg/mL [29]: 96.8% | MIC50 [30]: 2 µg/mL (≈ 5.64 µM) | MIC90 [30]: > 8 µg/mL | inhibition at 0.5 µg/mL [31]: 98.6% | inhibition at […] [32]: 92.3% | inhibition at 2 µg/mL [33]: 98.7% | inhibition at 1 µg/mL [34]: 71% | inhibition at 1 µg/mL [35]: 93.8% | inhibition at 4 µg/mL [36]: 97.9% | MIC50 [37]: 0.015 µg/mL (≈ 0.0423 µM) | MIC90 [37]: 0.03 µg/mL (≈ 0.0846 µM) | inhibition at 1 µg/mL [38]: 42.2% | inhibition at […] [39]: 38.3% | inhibition at […] [40]: 100% | inhibition at 0.03 µg/mL [41]: 37.6% | inhibition at 8 µg/mL [42]: 100% | inhibition (INH) [43]: 100%

COc1cc(Cc2cnc(N)nc2N)cc(OC)c1OC [TRIMETHOPRIM]
inhibition at 0.03 µg/mL [1]: 0.8% | MIC50 [2]: 1 µg/mL (≈ 3.44 µM) | MIC90 [2]: 4 µg/mL (≈ 13.8 µM) | inhibition at 0.06 µg/mL [3]: 4.2% | Activity [4]: 0% | inhibition at 4 µg/mL [5]: 99.5% | inhibition at […] [6]: 45.9% | inhibition at 8 µg/mL [7]: 92.9% | inhibition at 2 µg/mL [8]: 38.3% | inhibition at 8 µg/mL [9]: 41.6% | inhibition at 0.03 µg/mL [10]: 0.6% | inhibition at 4 µg/mL [11]: 38.9% | inhibition at […] [12]: 0.2% | inhibition at 4 µg/mL [13]: 98.5% | Activity [14]: 0.1% | inhibition at […] [15]: 29.7% | inhibition at 2 µg/mL [16]: 92.1% | inhibition at 4 µg/mL [17]: 100% | inhibition at 8 µg/mL [18]: 98.7% | inhibition at 1 µg/mL [19]: 99.5% | inhibition at 0.03 µg/mL [20]: 0% | inhibition at […] [21]: 0% | inhibition at […] [22]: 56.5% | inhibition at 1 µg/mL [23]: 51% | inhibition at 0.5 µg/mL [24]: 62.9% | inhibition at 0.5 µg/mL [25]: 37.6% | inhibition at 0.5 µg/mL [26]: 5.9% | inhibition at 0.06 µg/mL [27]: 0% | inhibition at 8 µg/mL [28]: 100% | inhibition at 4 µg/mL [29]: 70% | MIC50 [30]: 32 µg/mL (≈ 110 µM) | MIC90 [30]: > 64 µg/mL | inhibition at 0.5 µg/mL [31]: 34.3% | inhibition at […] [32]: 5.7% | inhibition at 2 µg/mL [33]: 97.8% | inhibition at 1 µg/mL [34]: 64.5% | inhibition at 1 µg/mL [35]: 88.5% | inhibition at 4 µg/mL [36]: 92.5% | MIC50 [37]: 0.25 µg/mL (≈ 0.861 µM) | MIC90 [37]: 0.5 µg/mL (≈ 1.72 µM) | inhibition at 1 µg/mL [38]: 38% | inhibition at […] [39]: 37.3% | inhibition at […] [40]: 84.6% | inhibition at 0.03 µg/mL [41]: 13.9% | inhibition at 8 µg/mL [42]: 100% | inhibition (INH) [43]: 100%
